In ChEMBL document CHEMBL3400141, “Substituted piperazines as nootropic agents: 2- or 3-phenyl derivatives structurally related to the cognition-enhancer DM235” (Bioorg Med Chem Lett, 2015):

Each compound was assayed on Mus musculus (assay: Cognition enhancing activity in sc dosed mouse assessed as reversal of scopolamine-induced amnesia measured up to 24 hrs treated 20 mins before training session by passive-avoidance test). Conditions: read-out: MED.
Type: functional
Outline: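 Mouse passive-avoidance test (Jarvik and Kopp, slightly modified). Compounds in DMSO/saline (1:10), given s.c. 20 min before training, tested in a 1:10 dose-dilution sequence. Amnesia induced by scopolamine 1.5 mg/kg i.p. immediately after punishment. Mean of 8–16 mice per group; activity reported as minimal effective dose (MED, mg/kg).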
`O=C(c1ccccc1)N1CCNC(c2ccccc2)C1` (racemic) was tested, and the minimal effective dose was > 10 mg/kg. Work on `CC(=O)N1CCN(S(=O)(=O)c2ccc(F)cc2)CC1C` (centres undefined) yielded a minimal effective dose of 1 mg/kg. For `CC(=O)N1CCN(S(=O)(=O)c2ccc(F)cc2)CC1`, the minimal effective dose was 0.01 mg/kg. For `CCC(=O)N1CCN(C(=O)c2ccccc2)CC1C` (centres undefined), the minimal effective dose was > 10 mg/kg. For `CC(=O)N1CCNC(c2ccccc2)C1` (centres undefined), the minimal effective dose was > 10 mg/kg. For `CCC(=O)N1CCN(C(=O)c2ccccc2)C(Cc2ccccc2)C1` (centres undefined), the minimal effective dose was 1 mg/kg. For `CCC(=O)N1CCN(C(=O)c2ccccc2)CC1Cc1ccccc1` (centres undefined), the minimal effective dose was 1 mg/kg. Work on `CCC(=O)N1CCN(C(=O)c2ccccc2)CC1` [SUNIFIRAM] yielded a minimal effective dose of 0.001 mg/kg. With `NC(=O)CN1CCCC1=O` [PIRACETAM] the minimal effective dose was 30 mg/kg. In the case of `CCC(=O)N1CCNC(c2ccccc2)C1` (centres undefined), the minimal effective dose is reported as > 10 mg/kg. For `CCC(=O)N1CCN(C(=O)c2ccccc2)C[C@@H]1c1ccccc1`, the minimal effective dose was 1 mg/kg. `CCC(=O)N1CCN2C(=O)c3ccccc3C2C1` (centres undefined) was tested, and the minimal effective dose was > 10 mg/kg. `O=C1c2ccccc2C2CN(S(=O)(=O)c3ccc(F)cc3)CCN12` (centres undefined) gave a minimal effective dose of 0.1 mg/kg. In the case of `CCC(=O)N1CCNCC1`, the minimal effective dose is reported as 0.1 mg/kg. Compound `CCC(=O)N1CCN(C(=O)c2ccccc2)C[C@H]1c1ccccc1` has a minimal effective dose of 0.1 mg/kg. In the case of `CCC(=O)N1CCN(C(=O)c2ccccc2)C(c2ccccc2)C1` (centres undefined), the minimal effective dose is reported as 1 mg/kg. With `CC(=O)N1CCN(S(=O)(=O)c2ccc(F)cc2)CC1c1ccccc1` (centres undefined) the minimal effective dose was > 10 mg/kg. In the case of `O=S(=O)(c1ccc(F)cc1)N1CCNC(c2ccccc2)C1` (centres undefined), the minimal effective dose is reported as > 10 mg/kg. In the case of `CCC(=O)N1CCN(C(=O)c2ccccc2)C(C)C1` (centres undefined), the minimal effective dose is reported as 0.1 mg/kg. Work on `CC(=O)N1CCN(S(=O)(=O)c2ccc(F)cc2)C(c2ccccc2)C1` (centres undefined) yielded a minimal effective dose of 10 mg/kg. `CC(=O)N1CCN(S(=O)(=O)c2ccc(F)cc2)C(C)C1` (centres undefined) gave a minimal effective dose of 0.1 mg/kg. `O=C1CCC2CN(S(=O)(=O)c3ccc(F)cc3)CCN12` (centres undefined) [UNIFIRAM] was tested, and the minimal effective dose was 0.001 mg/kg. Work on `CCC(=O)N1CCN(C(=O)c2ccccc2)CC1c1ccccc1` (racemic) yielded a minimal effective dose of 0.1 mg/kg. Compound `O=C(c1ccccc1)N1CCNCC1` has a minimal effective dose of 0.1 mg/kg.
